In brackets after ≈: the same amount, converted by molar mass.
Legend:
Nakaseomyces glabratus [1] = experiment: Antifungal activity against Candida glabrata ATCC 48435 assessed as growth inhibition after 48 hrs by broth microdilution relative to control; type: functional
How it was run: (§1)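 Broth microdilution against yeast; incubation at 35 °C for 48 h. Growth read by visual turbidity versus antifungal-free control wells and by absorbance at 530 nm. MIC₅₀ taken as the lowest level giving a prominent visual decrease in turbidity plus >50% growth reduction versus no-antifungal controls. Values in µg/mL; partial inhibition (e.g. 25%) noted where below threshold.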

Cryptococcus neoformans [2] = experiment: Antifungal activity against Cryptococcus neoformans ATCC 36556 assessed as growth inhibition after 48 hrs by broth microdilution relative to control; type: functional; how it was run: as §1
Candida albicans = experiment: Antifungal activity against Candida albicans ATCC 10231 assessed as growth inhibition after 48 hrs by broth microdilution relative to control; type: functional; how it was run: as §1
Cryptococcus neoformans [3] = experiment: Antifungal activity against Cryptococcus neoformans ATCC 36556 after 48 hrs by broth microdilution technique; type: functional; details: ATCC 36556, 48 h; how it was run: as §1
[4] = Cytotoxicity against Sylvilagus floridanus CCL68 cells after 24 hrs by MTT assay; type: cell-based
How it was run: (§2)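 Tetrazolium (MTT-type) proliferation assay on noncancerous Vero and rabbit skin cells. Compounds diluted in media to 200, 100, 50 and 25 µg/ml; 24 h exposure at 37 °C, 5% CO₂. Dye added for 1–4 h, then stop solution 1 h at room temperature; formazan read at 570 nm. Viability given as % of 1% DMSO no-drug wells; saponin as cell-death control; triplicate, mean ± SD.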

Vero = experiment: Cytotoxicity against african green monkey Vero cells after 24 hrs by MTT assay; type: cell-based; details: chlorocebus sabaeus; how it was run: as §2
Nakaseomyces glabratus [5] = experiment: Antifungal activity against Candida glabrata ATCC 48435 after 48 hrs by broth microdilution technique; type: functional; details: ATCC 48435, 48 h; how it was run: as §1

Row | MIC50 (Cryptococcus neoformans [3]) | MIC50 (Nakaseomyces glabratus [5]) | Structure (SMILES) | growth inhibition (GI) (Nakaseomyces glabratus [1]) | growth inhibition (GI) (Cryptococcus neoformans [2]) | growth inhibition (GI) (Candida albicans) | Activity [4] | Activity (Vero)
1 | – | – | CC(C)CCC[C@@H](C)[C@H]1CC[C@H]2[C@@H]3CC[C@H]4C[C@@H](O)CC[C@]4(C)[C@H]3CC[C@]12C | <50% | <50% | <50% | – | –
2 | 32 µg/mL (≈ 79.1 µM) | – | CC(C)CCC[C@@H](C)[C@H]1CC[C@H]2[C@@H]3CC[C@H]4C[C@@H](O)[C@H](O)C[C@]4(C)[C@H]3CC[C@]12C | <50% | 25% | <50% | – | –
3 | – | – | CC(C)CCC[C@@H](C)[C@H]1CC[C@H]2[C@@H]3CC[C@H]4C[C@@H](O[C@H]5O[C@H](CO)[C@@H](O)[C@H](O)[C@H]5O)CC[C@]4(C)[C@H]3CC[C@]12C | <50% | <50% | <50% | – | –
4 | – | – | CC(C)CCC[C@@H](C)[C@H]1CC[C@H]2[C@@H]3CC[C@H]4C[C@@H](O[C@@H]5O[C@H](CO)[C@@H](O)[C@H](O)[C@H]5O)CC[C@]4(C)[C@H]3CC[C@]12C | <50% | <50% | <50% | – | –
5 | – | – | CC(C)CCC[C@@H](C)[C@H]1CC[C@H]2[C@@H]3CC[C@H]4C[C@@H](O[C@H]5O[C@H](CO)[C@@H](O[C@H]6O[C@H](CO)[C@@H](O)[C@H](O)[C@H]6O)[C@H](O)[C@H]5O)CC[C@]4(C)[C@H]3CC[C@]12C | <50% | <50% | <50% | – | –
6 | 4 µg/mL (≈ 5.61 µM) | 4 µg/mL (≈ 5.61 µM) | CC(C)CCC[C@@H](C)[C@H]1CC[C@H]2[C@@H]3CC[C@H]4C[C@@H](O[C@@H]5O[C@H](CO)[C@@H](O[C@H]6O[C@H](CO)[C@@H](O)[C@H](O)[C@H]6O)[C@H](O)[C@H]5O)CC[C@]4(C)[C@H]3CC[C@]12C | – | – | <50% | Non-toxic | Non-toxic
7 | > 125 µg/mL | > 125 µg/mL | CC(C)CCC[C@@H](C)[C@H]1CC[C@H]2[C@@H]3CC[C@H]4C[C@@H](O[C@@H]5O[C@H](CO)[C@@H](O[C@@H]6O[C@H](CO)[C@@H](O)[C@H](O)[C@H]6O)[C@H](O)[C@H]5O)CC[C@]4(C)[C@H]3CC[C@]12C | – | – | <50% | – | –
8 | – | – | CC(C)CCC[C@@H](C)[C@H]1CC[C@H]2[C@@H]3CC[C@H]4C[C@@H](O[C@H]5O[C@H](CO)[C@@H](O)[C@H](O)[C@H]5O)[C@H](O)C[C@]4(C)[C@H]3CC[C@]12C | <50% | <50% | <50% | – | –
9 | – | – | CC(C)CCC[C@@H](C)[C@H]1CC[C@H]2[C@@H]3CC[C@H]4C[C@@H](O[C@@H]5O[C@H](CO)[C@@H](O)[C@H](O)[C@H]5O)[C@H](O)C[C@]4(C)[C@H]3CC[C@]12C | <50% | <50% | <50% | – | –
10 | – | – | CC(C)CCC[C@@H](C)[C@H]1CC[C@H]2[C@@H]3CC[C@H]4C[C@@H](O[C@H]5O[C@H](CO)[C@@H](O[C@H]6O[C@H](CO)[C@@H](O)[C@H](O)[C@H]6O)[C@H](O)[C@H]5O)[C@H](O)C[C@]4(C)[C@H]3CC[C@]12C | <50% | <50% | <50% | – | –
11 | 32 µg/mL (≈ 43.9 µM) | – | CC(C)CCC[C@@H](C)[C@H]1CC[C@H]2[C@@H]3CC[C@H]4C[C@@H](O[C@@H]5O[C@H](CO)[C@@H](O[C@H]6O[C@H](CO)[C@@H](O)[C@H](O)[C@H]6O)[C@H](O)[C@H]5O)[C@H](O)C[C@]4(C)[C@H]3CC[C@]12C | <50% | – | <50% | – | –
12 | 4 µg/mL (≈ 5.49 µM) | 8 µg/mL (≈ 11 µM) | CC(C)CCC[C@@H](C)[C@H]1CC[C@H]2[C@@H]3CC[C@H]4C[C@@H](O[C@@H]5O[C@H](CO)[C@@H](O[C@@H]6O[C@H](CO)[C@@H](O)[C@H](O)[C@H]6O)[C@H](O)[C@H]5O)[C@H](O)C[C@]4(C)[C@H]3CC[C@]12C | – | – | <50% | Toxic | Toxic
13 | – | – | C[C@@H]1CC[C@@]2(OC1)O[C@H]1C[C@H]3[C@@H]4CC[C@H]5C[C@@H](O[C@H]6O[C@H](CO)[C@@H](O)[C@H](O)[C@H]6O)[C@H](O)C[C@]5(C)[C@H]4CC[C@]3(C)[C@H]1[C@@H]2C | <50% | <50% | <50% | – | –
14 | – | – | C[C@@H]1CC[C@]2(C[C@H]3C[C@H]4[C@@H]5CC[C@H]6C[C@@H](O[C@@H]7O[C@H](CO)[C@@H](O)[C@H](O)[C@H]7O)[C@H](O)C[C@]6(C)[C@H]5CC[C@]4(C)[C@H]3[C@@H]2C)OC1 | <50% | <50% | <50% | – | –
15 | – | – | C[C@@H]1CC[C@]2(C[C@H]3C[C@H]4[C@@H]5CC[C@H]6C[C@@H](O[C@H]7O[C@H](CO)[C@@H](O[C@H]8O[C@H](CO)[C@@H](O)[C@H](O)[C@H]8O)[C@H](O)[C@H]7O)[C@H](O)C[C@]6(C)[C@H]5CC[C@]4(C)[C@H]3[C@@H]2C)OC1 | <50% | <50% | <50% | – | –
16 | – | – | C[C@@H]1CC[C@]2(C[C@H]3C[C@H]4[C@@H]5CC[C@H]6C[C@@H](O[C@@H]7O[C@H](CO)[C@@H](O[C@@H]8O[C@H](CO)[C@@H](O)[C@H](O)[C@H]8O)[C@H](O)[C@H]7O)[C@H](O)C[C@]6(C)[C@H]5CC[C@]4(C)[C@H]3[C@@H]2C)OC1 | – | – | – | Non-toxic | Non-toxic
